Results as given in ChEMBL document CHEMBL1158072, “Antioxidative phenolics from the fresh leaves of Ternstroemia japonica” (J Nat Prod, 2006).

Legend:
[1] = Antioxidant activity assessed as peroxynitrite scavenging activity by fluorescence spectroscopy; assay type: functional
How it was run: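 Authentic peroxynitrite oxidation of dihydrorhodamine 123 (final 5 µM) in N2-purged buffer of 90 mM NaCl, 50 mM Na3PO4, 5 mM KCl and 100 µM DTPA, pH 7.4. Fluorescence read 5 min after treatment with and without ONOO- at ex 480/em 530 nm. Signal taken as final minus background. DL-penicillamine positive control. IC50 reported as mean ± standard error, n = 3.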

[2] = Antioxidant activity assessed as inhibition of hydroxyl radical generation by fluorescence spectroscopy; assay type: functional
How it was run: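 Test samples in 10% EtOH (final 0.4%) added to 1 mM H2O2 plus 0.2 mM FeSO4 and incubated 37 °C for 5 min. Esterase-treated 2 µM DCHF-DA (in EtOH) then added and fluorescence followed for 30 min at ex 460/em 530 nm. Trolox positive control. IC50 reported as mean ± standard error of triplicate experiments.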

Kidney = assay: Antioxidant activity assessed as inhibition of total reactive oxygen species generation in Wistar rat kidney by 2',7'-dichlorofluorescein based fluorescence spectroscopy; assay type: functional, tissue-based
How it was run: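 Rat kidney homogenate (postmicrosomal fraction) from freshly killed male Wistar rats, 150-200 g, mixed with samples in 10% EtOH (final 0.4%). DCHF-DA (12.5 mM, in EtOH, final 0.2%) added in 50 mM phosphate buffer pH 7.4 and incubated 37 °C for 30 min. DCF fluorescence read at ex 460/em 530 nm. Trolox positive control. IC50 reported as mean ± standard error, triplicate.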

Compound | IC50 [1] [µM] | IC50 [2] [µM] | IC50 (Kidney) [µM]
O=C(Cc1ccc(O)c(O)c1)O[C@H]1[C@H](OCCc2cc(O)c(O)cc2O)O[C@H](CO)[C@@H](O)[C@@H]1O | 1.54 | 4.21 | 45.4
O=c1c(O[C@@H]2O[C@H](CO)[C@@H](O)[C@H](O)[C@H]2O[C@@H]2OC[C@@H](O)[C@H](O)[C@H]2O)c(-c2ccc(O[C@@H]3O[C@H](CO)[C@@H](O)[C@H](O)[C@H]3O)cc2)oc2cc(O)cc(O)c12 | 13.5 | 5.28 | 82.2
CC(C)(S)C(N)C(=O)O (racemic) [DL-PENICILLAMINE] | 1.05 | – | –
O=c1c(O)c(-c2ccc(O)c(O)c2)oc2cc(O)cc(O)c12 [QUERCETIN] | 1.38 | 2.39 | 29.1
O=C(Cc1ccc(O)c(O)c1)O[C@H]1[C@H](OCCc2ccc(O)c(O)c2)O[C@H](CO)[C@@H](O)[C@@H]1O [TERNSTROSIDE A] | 1.69 | 3.41 | 39.3
O=C(Cc1ccc(O)cc1)O[C@H]1[C@H](OCCc2ccc(O)c(O)c2)O[C@H](CO)[C@@H](O)[C@@H]1O [TERNSTROSIDE B] | 2.36 | 4.66 | 62.5
O=C(Cc1ccc(O)c(O)c1)O[C@@H]1[C@@H](O)[C@H](OCCc2ccc(O)c(O)c2)O[C@H](CO)[C@H]1O [TERNSTROSIDE C] | 1.14 | 3.26 | 33.3
O=C(Cc1ccc(O)c(O)c1)OC[C@H]1O[C@@H](OCCc2ccc(O)c(O)c2)[C@H](O)[C@@H](O)[C@@H]1O [TERNSTROSIDE D] | 3.85 | 6.5 | 66.9
O=C(Cc1ccc(O)c(O)c1)O[C@H]1[C@H](OCCc2ccc(O)cc2)O[C@H](CO)[C@@H](O)[C@@H]1O [TERNSTROSIDE E] | 2.56 | 4.72 | 55
Cc1c(C)c2c(c(C)c1O)CCC(C)(C(=O)O)O2 (configuration not stated) [TROLOX] | – | 2.83 | 29.5
